Test [1] addresses T1, Glucosyltransferase-SI (Streptococcus mutans serotype c (strain ATCC 700610 / UA159)) (UniProt P13470).
T1 sequence (whole entry): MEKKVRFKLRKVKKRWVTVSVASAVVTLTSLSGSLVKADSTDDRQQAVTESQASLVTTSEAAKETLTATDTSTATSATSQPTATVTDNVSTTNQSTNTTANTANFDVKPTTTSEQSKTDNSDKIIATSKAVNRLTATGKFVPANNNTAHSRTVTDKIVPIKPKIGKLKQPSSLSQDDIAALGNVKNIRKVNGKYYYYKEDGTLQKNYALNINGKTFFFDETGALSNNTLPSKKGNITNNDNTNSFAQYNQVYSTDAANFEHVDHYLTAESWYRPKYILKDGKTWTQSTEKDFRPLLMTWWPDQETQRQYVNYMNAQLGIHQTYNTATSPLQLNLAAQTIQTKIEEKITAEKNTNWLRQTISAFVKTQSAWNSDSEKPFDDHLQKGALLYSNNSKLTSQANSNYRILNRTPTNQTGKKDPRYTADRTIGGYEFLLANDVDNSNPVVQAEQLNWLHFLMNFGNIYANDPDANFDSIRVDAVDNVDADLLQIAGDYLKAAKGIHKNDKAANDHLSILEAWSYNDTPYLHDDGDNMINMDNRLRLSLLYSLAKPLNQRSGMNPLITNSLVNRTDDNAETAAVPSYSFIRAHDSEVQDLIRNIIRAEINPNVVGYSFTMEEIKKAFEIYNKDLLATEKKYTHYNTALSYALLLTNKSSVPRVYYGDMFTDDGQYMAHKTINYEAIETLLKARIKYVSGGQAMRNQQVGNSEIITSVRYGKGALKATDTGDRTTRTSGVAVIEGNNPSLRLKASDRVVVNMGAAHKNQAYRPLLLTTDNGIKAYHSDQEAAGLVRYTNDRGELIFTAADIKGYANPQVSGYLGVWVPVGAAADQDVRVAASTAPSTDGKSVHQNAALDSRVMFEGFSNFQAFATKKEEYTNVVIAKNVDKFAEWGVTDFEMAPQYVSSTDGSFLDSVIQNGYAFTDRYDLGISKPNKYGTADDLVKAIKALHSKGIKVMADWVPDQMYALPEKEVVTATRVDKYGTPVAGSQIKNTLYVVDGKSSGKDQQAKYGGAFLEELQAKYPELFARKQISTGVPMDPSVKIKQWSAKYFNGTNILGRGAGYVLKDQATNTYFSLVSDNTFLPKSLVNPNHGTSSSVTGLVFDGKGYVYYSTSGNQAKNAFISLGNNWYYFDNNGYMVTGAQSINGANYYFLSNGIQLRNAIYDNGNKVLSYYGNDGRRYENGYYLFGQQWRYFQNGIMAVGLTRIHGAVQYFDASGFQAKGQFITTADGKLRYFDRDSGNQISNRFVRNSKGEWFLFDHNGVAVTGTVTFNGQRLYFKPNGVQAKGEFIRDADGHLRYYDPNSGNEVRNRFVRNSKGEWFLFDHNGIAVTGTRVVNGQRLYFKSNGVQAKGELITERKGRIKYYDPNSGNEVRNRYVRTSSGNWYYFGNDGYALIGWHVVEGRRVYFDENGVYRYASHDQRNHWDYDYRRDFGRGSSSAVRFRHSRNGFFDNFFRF
Nature of the test: Inhibition of Wild-type Streptococcus mutans UA159 glucosyltransferase C at 50 uM by zymography. The method, boiled down: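 Compound (50 µM) added to overnight S. mutans UA159 wild-type cultures; Gtfs concentrated from supernatants, run on duplicate SDS-PAGE; second gel used for zymogram, glucan band intensity taken as Gtf activity.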

Test [2] deals with T2, Glucosyltransferase-I (Streptococcus mutans serotype c (strain ATCC 700610 / UA159)) (UniProt P08987).
T2 sequence (whole entry): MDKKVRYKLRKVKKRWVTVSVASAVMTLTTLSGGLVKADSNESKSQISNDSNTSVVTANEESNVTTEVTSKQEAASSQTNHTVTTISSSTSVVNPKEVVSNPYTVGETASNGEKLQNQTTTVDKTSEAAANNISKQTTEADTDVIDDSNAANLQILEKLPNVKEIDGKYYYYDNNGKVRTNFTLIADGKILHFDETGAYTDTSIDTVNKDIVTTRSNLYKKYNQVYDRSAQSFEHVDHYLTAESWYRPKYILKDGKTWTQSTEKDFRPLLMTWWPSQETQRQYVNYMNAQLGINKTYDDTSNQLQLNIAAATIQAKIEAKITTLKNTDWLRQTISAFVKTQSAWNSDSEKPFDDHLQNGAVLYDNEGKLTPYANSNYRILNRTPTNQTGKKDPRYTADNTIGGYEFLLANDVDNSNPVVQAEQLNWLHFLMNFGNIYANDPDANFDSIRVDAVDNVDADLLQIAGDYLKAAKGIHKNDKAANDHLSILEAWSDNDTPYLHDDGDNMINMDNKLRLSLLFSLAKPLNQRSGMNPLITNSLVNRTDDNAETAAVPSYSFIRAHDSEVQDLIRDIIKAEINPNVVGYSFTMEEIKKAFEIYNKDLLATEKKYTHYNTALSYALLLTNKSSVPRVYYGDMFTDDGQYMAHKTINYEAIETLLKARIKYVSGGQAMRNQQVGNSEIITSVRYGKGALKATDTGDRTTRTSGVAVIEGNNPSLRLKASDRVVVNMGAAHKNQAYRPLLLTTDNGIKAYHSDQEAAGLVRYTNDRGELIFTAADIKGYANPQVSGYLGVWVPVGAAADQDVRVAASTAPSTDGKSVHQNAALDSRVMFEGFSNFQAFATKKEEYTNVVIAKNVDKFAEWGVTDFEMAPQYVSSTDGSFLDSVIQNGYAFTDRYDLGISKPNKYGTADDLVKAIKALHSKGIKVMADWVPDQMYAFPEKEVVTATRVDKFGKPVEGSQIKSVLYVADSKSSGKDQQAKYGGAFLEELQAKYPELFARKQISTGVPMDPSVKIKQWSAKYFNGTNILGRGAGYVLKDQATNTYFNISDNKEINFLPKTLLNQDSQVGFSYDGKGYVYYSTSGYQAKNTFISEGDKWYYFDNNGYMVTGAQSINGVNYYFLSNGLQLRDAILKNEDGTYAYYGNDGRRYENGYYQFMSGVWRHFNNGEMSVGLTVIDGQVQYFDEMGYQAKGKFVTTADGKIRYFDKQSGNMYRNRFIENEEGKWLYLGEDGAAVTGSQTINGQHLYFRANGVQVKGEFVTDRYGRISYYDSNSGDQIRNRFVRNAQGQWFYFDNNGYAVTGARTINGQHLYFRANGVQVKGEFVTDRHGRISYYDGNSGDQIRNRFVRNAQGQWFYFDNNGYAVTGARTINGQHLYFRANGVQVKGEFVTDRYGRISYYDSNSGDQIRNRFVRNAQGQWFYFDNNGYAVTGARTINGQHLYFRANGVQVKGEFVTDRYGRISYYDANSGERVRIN
Nature of the test: Inhibition of Wild-type Streptococcus mutans UA159 glucosyltransferase B at 50 uM by coomassie blue staining based SDS-PAGE method. The method, boiled down: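 Compound (50 µM) added to overnight S. mutans UA159 wild-type cultures; Gtfs collected and concentrated from supernatants, run on SDS-PAGE in duplicate; one gel Coomassie blue stained for protein levels.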

Activity calls are given as the source filed them. No cut-off for these calls is given here.

For `O=C(/C=C\c1ccc(O)cc1O)c1ccc(O)cc1`, the inhibition entry in test [1] and in test [2] was “Active” in each case.

As for `O=C(/C=C\c1ccc(O)cc1O)c1cccc(O)c1`, the inhibition result in test [1] and in test [2] was “Active” throughout.

In the case of `O=C(/C=C/c1cc(O)c(O)cc1O)c1ccccc1O` (stereo in doubt; 18c), the inhibition entry in test [1] and in test [2] was “Active” throughout.

As for `O=C(/C=C/c1ccc(O)cc1O)c1ccc(O)cc1`, the inhibition entry in test [1] and in test [2] was “Active” in each case.

Take `O=C(/C=C/c1ccc(O)cc1O)c1cccc(O)c1` (stereo in doubt; 9a): the inhibition result in test [1] and in test [2] was “Active” each time.

Source of the values: ChEMBL document CHEMBL3822431, “Hydroxychalcone inhibitors of Streptococcus mutans glucosyl transferases and biofilms as potential anticaries agents” (Bioorg Med Chem Lett, 2016).
